Here are results for 10 compounds from ChEMBL document CHEMBL3046613 (J Agric Food Chem, 2010).

Structures are written as SMILES. Converted amounts (≈) assume the structure as drawn. Counter-ions that a name gives are not always drawn.

Assay [1] relates to Tobacco mosaic virus. Nature of the assay: Antiviral activity against Tobacco mosaic virus (TMV) pre-treated with 100 ug/mL compound for 30 min followed by inoculation on left side of Nicotiana tabacum leaves assessed as virus inactivation effect measured 3 to 4 days post viral infection. The assay is classed as functional. An outline of the steps:
(§1)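 TMV was mixed with an equal volume of compound solution for 30 min, then inoculated on the left half of N. tabacum L. leaves. A solvent-plus-virus mixture was inoculated on the right half as control. Local lesions were counted 3-4 days after inoculation. Each compound was run in three replicates.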

The test system of assay [2] is Tobacco mosaic virus. The assay is described as follows: Antiviral activity against Tobacco mosaic virus (TMV) inoculated on fresh tobacco leaves followed by dipping into compound solution at 25 ug/mL for 20 min and measured 72 hr post compound treatment by half-leaf method. It is filed as functional. Summed up: (§2)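 Half-leaf method. Fresh tobacco leaves at the 5-6 growth stage were inoculated by juice-leaf rubbing with TMV at 5.88 × 10-2 μg/mL. Leaves were cut into halves along the main vein. Each half was immersed for 20 min in compound solution or in double-distilled water, then cultured at 25 °C for 72 h. Each concentration was run at least three times.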

Assay [3] concerns Tobacco mosaic virus. Nature of the assay: Antiviral activity against Tobacco mosaic virus (TMV) inoculated on fresh tobacco leaves followed by dipping into compound solution at 50 ug/mL for 20 min and measured 72 hr post compound treatment by half-leaf method. The assay is classed as functional. Summed up:
as §2

Assay [4] deals with Tobacco mosaic virus. The assay is described as follows: Antiviral activity against Tobacco mosaic virus (TMV) inoculated on whole Nicotiana tabacum leaves followed by smearing with 100 ug/mL compound solution on left side of leaves assessed as viral infection curative effect measured 3 to 4 days post viral infection. The assay is classed as functional. An outline of the steps: (§3)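 Whole growing N. tabacum L. leaves of the same age were dip-inoculated with TMV at 6.0 × 10-3 mg/mL.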

Assay [5] has as its system Tobacco mosaic virus. Nature of the assay: Antiviral activity against Tobacco mosaic virus (TMV) inoculated on fresh tobacco leaves followed by dipping into compound solution at 5 ug/mL for 20 min and measured 72 hr post compound treatment by half-leaf method. It is filed as functional. An outline of the steps: as §2
Assay [6] has as its system Tobacco mosaic virus. Nature of the assay: Antiviral activity against Tobacco mosaic virus (TMV) inoculated on fresh tobacco leaves followed by dipping into compound solution for 20 min and measured 72 hr post compound treatment by half-leaf method. The assay is classed as functional, organism-based. An outline of the steps:
as §2

Assay [7] relates to Tobacco mosaic virus. The assay is described as follows: Antiviral activity against Tobacco mosaic virus (TMV) inoculated on fresh tobacco leaves followed by dipping into compound solution at 100 ug/mL for 20 min and measured 72 hr post compound treatment by half-leaf method. It is filed as functional. An outline of the steps:
as §2

Assay [8] relates to Tobacco mosaic virus. The assay is described as follows: Antiviral activity against Tobacco mosaic virus (TMV) inoculated on 100 ug/mL compound smeared Nicotiana tabacum leaves assessed as protective effect against viral infection measured 3 to 4 days post viral infection. The assay is classed as functional. Summed up: (§4)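 N. tabacum L. leaves of the same age were used. Compound solution was smeared on the left half and solvent control on the right half. Leaves were inoculated with TMV 12 h later.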

Assay [9] deals with Tobacco mosaic virus. The assay is described as follows: Antiviral activity against Tobacco mosaic virus (TMV) inoculated on fresh tobacco leaves followed by dipping into compound solution at 40 ug/mL for 20 min and measured 72 hr post compound treatment by half-leaf method. The assay is classed as functional. As to conditions: for inhibition at 40 µg/mL: Tobacco mosaic virus. Summed up: as §2

Assay [10] relates to Tobacco mosaic virus. Nature of the assay: Antiviral activity against Tobacco mosaic virus (TMV) inoculated on fresh tobacco leaves followed by dipping into compound solution at 250 ug/mL for 20 min and measured 72 hr post compound treatment by half-leaf method. The assay is classed as functional. An outline of the steps: as §2
The subject of assay [11] is Tobacco mosaic virus. The assay is described as follows: Antiviral activity against Tobacco mosaic virus (TMV) pre-treated with 500 ug/mL compound for 30 min followed by inoculation on left side of Nicotiana tabacum leaves assessed as virus inactivation effect measured 3 to 4 days post viral infection. It is filed as functional. An outline of the steps:
as §1

Assay [12] concerns Tobacco mosaic virus. Nature of the assay: Antiviral activity against Tobacco mosaic virus (TMV) inoculated on 500 ug/mL compound smeared Nicotiana tabacum leaves assessed as protective effect against viral infection measured 3 to 4 days post viral infection. It is filed as functional. Summed up: as §4
Assay [13] deals with Tobacco mosaic virus. The assay is described as follows: Antiviral activity against Tobacco mosaic virus (TMV) inoculated on fresh tobacco leaves followed by dipping into compound solution at 125 ug/mL for 20 min and measured 72 hr post compound treatment by half-leaf method. The assay is classed as functional. Summed up:
as §2

For assay [14], the system named is Tobacco mosaic virus. Nature of the assay: Antiviral activity against Tobacco mosaic virus (TMV) inoculated on whole Nicotiana tabacum leaves followed by smearing with 500 ug/mL compound solution on left side of leaves assessed as viral infection curative effect measured 3 to 4 days post viral infection. It is filed as functional. An outline of the steps: as §3

Assay [15] deals with Tobacco mosaic virus. The assay is described as follows: Antiviral activity against Tobacco mosaic virus (TMV) inoculated on fresh tobacco leaves followed by dipping into compound solution at 500 ug/mL for 20 min and measured 72 hr post compound treatment by half-leaf method. The assay is classed as functional. An outline of the steps: as §2

Regarding `CC1(C)C2CC[C@]1(S(=O)(=O)O)C(=O)C2.COc1cc2c3c(c4cc(OC)c(OC)cc4c2cc1OC)CN1CCCC1C3` (stereo unspecified), the Activity with Tobacco mosaic virus [1] worked out at 55.6%; in the assay with Tobacco mosaic virus [4], 65.5%; in the assay on Tobacco mosaic virus [8], 47.7%. For the same compound, the inhibition (in general, the share of the control response that was lost under treatment) at 25 µg/mL with Tobacco mosaic virus [2] came to 42.4%. Also, the inhibition at 50 µg/mL in the assay with Tobacco mosaic virus [3] was determined as 60.6%. Besides, 5 µg/mL produced 32.3% inhibition in the assay on Tobacco mosaic virus [5]. A half-maximal effect with Tobacco mosaic virus [6] (EC50) was put at 23.6 µg/mL. In the assay with Tobacco mosaic virus [7], this compound returned an inhibition at 100 µg/mL of 73.9%.

As for `COc1cc(/C=C/C(=O)O)ccc1O.COc1cc2c3c(c4cc(OC)c(OC)cc4c2cc1OC)CN1CCCC1C3` (stereo unspecified), the Activity with Tobacco mosaic virus [1] is on record as 51.1%; in the assay on Tobacco mosaic virus [4], 13.8%; in the assay with Tobacco mosaic virus [8], 45.5%. Also, testing at 25 µg/mL in the assay on Tobacco mosaic virus [2] gave an inhibition of 18.5%. In addition, testing at 50 µg/mL in the assay with Tobacco mosaic virus [3] gave an inhibition of 68.5%. For the same compound, the inhibition at 5 µg/mL in the assay on Tobacco mosaic virus [5] is 15.7%. The EC50 (in general, the concentration at which the effect is half-maximal) in the assay with Tobacco mosaic virus [6] was determined as 40.3 µg/mL. In the assay with Tobacco mosaic virus [7], testing at 100 µg/mL gave an inhibition of 72.2%.

For the compound `COc1cc2c3c(c4cc(OC)c(OC)cc4c2cc1OC)CN1CCCC1C3.O=C(O)CC(O)(CC(=O)O)C(=O)O` (stereo unspecified), the “inhibition (INH)” value with Tobacco mosaic virus [9] was 65.2%.

On to `COc1cc2c3c(c4cc(OC)c(OC)cc4c2cc1OC)CN1CCCC1C3.O=C(O)c1cc(S(=O)(=O)O)ccc1O` (stereo unspecified), for which the Activity in the assay with Tobacco mosaic virus [1] was determined as 42.2%; with Tobacco mosaic virus [4], 62.1%; with Tobacco mosaic virus [8] it was 38.6%. This compound also registered an inhibition at 25 µg/mL with Tobacco mosaic virus [2] of 35.7%. For the same compound, the inhibition at 50 µg/mL in the assay on Tobacco mosaic virus [3] is 79.9%. In the assay on Tobacco mosaic virus [5], this compound displayed an inhibition at 5 µg/mL of 15.6%. In addition, the response in the assay on Tobacco mosaic virus [6] was half-maximal at 21.3 µg/mL (EC50). The same compound gave an inhibition at 100 µg/mL in the assay on Tobacco mosaic virus [7] of 92.8%.

Take `COc1ccc2c3c(c4cc(OC)c(OC)cc4c2c1)CC1CCCN1C3` (racemic) [(+/-)-ANTOFINE]: the Activity with Tobacco mosaic virus [1] is given as 66.3%; in the assay with Tobacco mosaic virus [4], 54.4%; in the assay on Tobacco mosaic virus [8], 26.7%. This compound returned an inhibition at 25 µg/mL with Tobacco mosaic virus [2] of 68.8%. 50 µg/mL produced 69.7% inhibition in the assay on Tobacco mosaic virus [3]. Further, the inhibition at 5 µg/mL in the assay on Tobacco mosaic virus [5] stood at 56.7%. The compound also registered an EC50 in the assay on Tobacco mosaic virus [6] of less than 25 µg/mL. In the assay with Tobacco mosaic virus [7], this compound registered an inhibition at 100 µg/mL of 80.7%.

For the compound `COc1ccc2c3c(c4cc(OC)c(OC)cc4c2c1)CN1CCCC1C3` (racemic) [(+/-)-DEOXYTYLOPHORININE], testing at 40 µg/mL in the assay with Tobacco mosaic virus [9] gave an inhibition of 79.2%. Also, the Activity is given as 67.4% in the assay on Tobacco mosaic virus [1], 26.1% with Tobacco mosaic virus [4] and 60% in the assay with Tobacco mosaic virus [8]. For the same compound, the inhibition at 25 µg/mL with Tobacco mosaic virus [2] was 65%. Further, the inhibition at 50 µg/mL in the assay with Tobacco mosaic virus [3] amounted to 66.7%. The compound further showed a concentration for a half-maximal effect (EC50) with Tobacco mosaic virus [6] of less than 25 µg/mL. In the assay on Tobacco mosaic virus [7], this compound gave an inhibition at 100 µg/mL of 75%.

For `CNCC(=O)N[C@@H](CO)C(=O)N[C@H]1[C@H](O)[C@@H](O)[C@H](n2ccc(N)nc2=O)O[C@@H]1C(N)=O` [NINGNANMYCIN], in the assay with Tobacco mosaic virus [2], at 25 µg/mL the inhibition was 28.2%. Also, in the assay with Tobacco mosaic virus [10], testing at 250 µg/mL gave an inhibition of 42.1%. In addition, the Activity with Tobacco mosaic virus [11] is listed as 50.5%; in the assay on Tobacco mosaic virus [12], 51.3%; in the assay with Tobacco mosaic virus [14], 23%. This compound gave an inhibition at 125 µg/mL in the assay on Tobacco mosaic virus [13] of 27%. This compound registered an EC50 with Tobacco mosaic virus [6] of 440 µg/mL (≈ 992 µM). Also, the inhibition at 500 µg/mL in the assay with Tobacco mosaic virus [15] worked out at 59.3%.

`COc1cc2c3c(c4cc(OC)c(OC)cc4c2cc1OC)CN1CCCC1C3` (stereo unspecified) [TYLOPHORINE 2-HYDROXYSUCCINIC ACID SALT] registered an inhibition at 40 µg/mL in the assay on Tobacco mosaic virus [9] of 69.1%.

For `COc1cc2c3c(c4cc(OC)c(OC)cc4c2cc1OC)CN1CCCC1C3.Nc1ccc(S(=O)(=O)O)cc1` (stereo unspecified) [TYLOPHORINE P-AMINOBENZENESULFONIC ACID SALT], the Activity in the assay on Tobacco mosaic virus [1] was 75.6%; with Tobacco mosaic virus [4], 34.5%; with Tobacco mosaic virus [8], 38.6%. In the assay on Tobacco mosaic virus [2], this compound came in with an inhibition at 25 µg/mL of 58.8%. Further, 50 µg/mL produced 74.3% inhibition in the assay with Tobacco mosaic virus [3]. In addition, the inhibition at 5 µg/mL with Tobacco mosaic virus [5] stood at 31.4%. The 50% effective concentration (EC50) in the assay with Tobacco mosaic virus [6] was 14.3 µg/mL. In addition, at 100 µg/mL the inhibition in the assay with Tobacco mosaic virus [7] was 80.9%.

In the case of `COc1cc2c3c(c4cc(OC)c(OC)cc4c2cc1OC)CN1CCCC1C3.O=C(O)c1ccc(O)cc1` (stereo unspecified) [TYLOPHORINE P-HYDROXYBENZOIC ACID SALT], the Activity was found to be 60.9% in the assay with Tobacco mosaic virus [1], 42.9% in the assay with Tobacco mosaic virus [4] and 54.9% in the assay on Tobacco mosaic virus [8]. In the assay with Tobacco mosaic virus [2], this compound returned an inhibition at 25 µg/mL of 54.7%. In the assay on Tobacco mosaic virus [3], the inhibition at 50 µg/mL amounted to 70%. For the same compound, in the assay with Tobacco mosaic virus [5], the inhibition at 5 µg/mL turned out to be 50%. In addition, the midpoint of the response with Tobacco mosaic virus [6], the EC50, lay at 7.7 µg/mL. In the assay with Tobacco mosaic virus [7], this compound returned an inhibition at 100 µg/mL of 84.9%.
